The values below come from ChEMBL document CHEMBL5154888 (Eur J Med Chem, 2022).

pIC50: −log10 of the molar value. Activity calls are given as the source filed them. The rule behind the calls is not given here.

For data set [1], the target named is Glutamate NMDA receptor. Briefly: Inhibition of NMDA receptor in NMDA-stimulated rat cerebellar granule neurons assessed as measuring intracellular calcium concentration in presence of glycine by Fura2-AM dye based fluorescence assay. Type of data set: cell-based. The following applies: cerebellar granule neurone. In general terms: A change in cytosolic calcium serves as a functional read-out for many receptors and channels.

The target of data set [2] is Glutamate NMDA receptor; Grin1/Grin2a (Rattus norvegicus, UniProt P35439+Q00959). Nature of the data set: Inhibition of eGFP-tagged rat GluN1-1a/GluN2A transfected in human tsA201 cells assessed as inhibition glutamate-induced current measured at -65 mV holding potential applied for 10 secs by whole-cell patch-clamp method. It is filed as cell-based.
Data set [3] has as its target T1, Glutamate NMDA receptor; Grin1/Grin2a (Rattus norvegicus) (UniProt P35439+Q00959). Nature of the data set: Inhibition of eGFP-tagged rat GluN1/GluN2A transfected in human tsA201 cells assessed as recovery of glycine/NMDA-induced current at 10 uM treated for 40 secs followed by application of +60 mV holding potential for 5 secs measured after 40 secs of compound removal by whole-cell patch-clamp method relative to control. Type of data set: cell-based. The following applies: time 85.0 sec. The method, boiled down:
(§1)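 tsA201 cells transfected with rat GluN1, rat GluN2A and eGFP (0.5:1:1); dl-APV 200 μM added at transfection. Whole-cell recording at rt, held at −60 mV. Agonist is 100 μM NMDA + 10 μM glycine; blocker at 10 μM applied by piezo until steady state. A 5 s jump to +60 mV is made during block and again after blocker washout. Block is computed from steady-state current ratios, and recovery as current after removal over current before application.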
(In general: The patch-clamp technique gives a direct electrical read-out from membranes.)

Data set [4] addresses T1, Glutamate NMDA receptor; Grin1/Grin2a (Rattus norvegicus). Briefly: Inhibition of eGFP-tagged rat GluN1/GluN2A transfected in human tsA201 cells assessed as blockade of glycine/NMDA-induced current at 10 uM treated for 40 secs measured at +60 mV holding potential applied for 5 secs by whole-cell patch-clamp method relative to control. It is filed as cell-based. As to conditions: time 45.0 sec. The method, boiled down: as §1

Data set [5] has as its system Caenorhabditis elegans. Briefly: Neuroprotective activity against transgenic Caenorhabditis elegans CL2355 assessed as A-beta aggregration-induced reversal of disrupted chemotaxis behaviour by measuring chemotaxis index at […] treated for 72 hrs followed by compound washout and odorant addition for 1 hr. Type of data set: functional, organism-based. As to conditions: dose 1.5 µM.

Data set [6] concerns the target T1, Glutamate NMDA receptor; Grin1/Grin2a (Rattus norvegicus). Briefly: Inhibition of eGFP-tagged rat GluN1/GluN2A transfected in human tsA201 cells assessed as weighted time constant for blockade of glycine/NMDA-induced current at 10 uM at 1 sec by whole-cell patch-clamp method. Type of data set: cell-based.
Data set [7] has as its system Mus musculus. Briefly: Recovery of cognitive function in 5XFAD transgenic AD mouse model assessed as short term memory by measuring increased discrimination index at 5 mg/kg/day, po for 4 weeks measured after 4 days of habituation by novel object recognition test. Type of data set: functional, organism-based. The following applies: time 32.0 day. The method, boiled down:
(§2)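 5XFAD mice, 6 months old, treated at 5 mg/kg/day for 4 weeks; n = 8–11 per group, with WT controls. Novel object recognition test: discrimination index from exploration time of novel versus familiar object, tested at 2 h (short-term) and 24 h (long-term).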

Data set [8] concerns Mus musculus. Nature of the data set: Upregulation of calbindin D-28K levels in hippocampus of 5XFAD transgenic AD mouse model at 5 mg/kg, po by Western blot analysis. It is filed as functional, organism-based. The method, boiled down: (§3)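 5XFAD mice treated at 5 mg/kg/day for 4 weeks, n = 3–4 per group. Western blot quantifies GluN2A, PSD95, calbindin, p-Fyn/Fyn, p-GluN2B(Tyr1472)/GluN2B, and nuclear versus cytosolic p-CREB ratio. Values normalised to WT as 100%.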

The test system of data set [9] is Mus musculus. Nature of the data set: Upregulation of phosphorylated-GluN2B levels at Tyr1472 residue in hippocampus of 5XFAD transgenic AD mouse model at 5 mg/kg, po by Western blot analysis. It is filed as functional, organism-based. The method, boiled down:
as §3
A general note: In western blotting, separated proteins are transferred to a membrane and probed.

The test system of data set [10] is Mus musculus. Nature of the data set: Upregulation of PSD in hippocampus of 5XFAD transgenic AD mouse model at 5 mg/kg, po by Western blot analysis. Type of data set: functional, organism-based. The method, boiled down:
as §3

Data set [11] has as its system Mus musculus. Briefly: Upregulation of phosphorylated-Fyn levels in hippocampus of 5XFAD transgenic AD mouse model at 5 mg/kg, po by Western blot analysis. It is filed as functional, organism-based. The method, boiled down: as §3
Data set [12] deals with Caenorhabditis elegans. Nature of the data set: Effect on locomotory activity in transgenic Caenorhabditis elegans CL2006 model of paralysis assessed as reduction in defective locomotion by measuring motor index at 0.1 to 10 uM by motor behaviour assay. As to conditions: dose 0.1-10 µM. Type of data set: functional, organism-based. The method, boiled down: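 C. elegans CL2006 (constitutive human Aβ1–42), synchronised by hypochlorite and hatched as L1. Compounds in DMSO diluted into water, 1% DMSO final; tested at 0.1–10 μM. Treatment in liquid culture, 25–30 L1 worms per well with inactivated OP50, 4 days at 20 °C. Defective locomotion scored as motor index; N2 is the reference strain.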

Data set [13] deals with T1, Glutamate NMDA receptor; Grin1/Grin2a (Rattus norvegicus). Nature of the data set: Inhibition of eGFP-tagged rat GluN1/GluN2A transfected in human tsA201 cells assessed as blockade of glycine/NMDA-induced current at 10 uM treated for 40 secs measured at -60 mV holding potential after returning from +60 mV application for 5 secs by whole-cell patch-clamp method relative to control. Type of data set: cell-based. As to conditions: time 45.0 sec.

Data set [14] concerns Mus musculus. Nature of the data set: Recovery of cognitive function in 5XFAD transgenic AD mouse model assessed as long term memory by measuring increase in discrimination index at 5 mg/kg/day, po for 4 weeks measured after 5 days of habituation by novel object recognition test. As to conditions: time 33.0 day. It is filed as functional, organism-based. The method, boiled down:
as §2

Data set [15] concerns the target T1, Glutamate NMDA receptor; Grin1/Grin2a (Rattus norvegicus). Nature of the data set: Inhibition of eGFP-tagged rat GluN1/GluN2A transfected in human tsA201 cells assessed as weighted time constant for recovery of glycine/NMDA-induced current at 10 uM treated for 40 secs followed by application of +60 mV holding potential for 5 secs measured after 40 secs of compound removal by whole-cell patch-clamp method. It is filed as cell-based. The following applies: time 85.0 sec.

Data set [16] in a line: in vitro. As to conditions: PAMPA.

Take `CC(=O)c1ccc2c(c1)C1CC3(C)CC2CC(N)(C1)C3` (centres undefined): the pIC50 (as a rule, the IC50 on a negative log10 scale, so that one unit is a factor of ten) in data set [1] was 3.49.
The same measure, in the same setting: the result for `CN(C)C12CC3CC(C)(CC(C1)c1cc([N+](=O)[O-])ccc13)C2` (centres undefined) reads 3.51.
Turning to `COc1cc2c(cc1OC)C1CC3(C)CC2CC(N)(C1)C3`, the pIC50 in [1] is 3.29.
Regarding `CNC1(c2ccccc2Cl)CCCCC1=O` (centres undefined) [KETAMINE], in data set [2], the pIC50 was 6.00.
For the compound `CC12CC3CC(C)(C1)CC(N)(C3)C2`, the inhibition – broadly, the drop in the measured response relative to a control, in per cent – in data set [3] was 93.6%; in data set [4], -3.9%; in data set [13], 86.2%. The outcome in data set [5], in data set [7], in [8], in [9], in [10] and in [11] was Active. Also, the outcome in data set [12] and in data set [14] was Active. Also, the inhibition result in data set [6] was “Active”. Also, the TIME in data set [15] was determined as 0.00178 h.
As for `CCn1cc(C(=O)O)c(=O)c2cc(F)c(N3CCNC(C)C3)c(F)c21` (centres undefined) [LOMEFLOXACIN], the Papp – broadly, the rate of passage across a membrane or cell layer, normalised by area and donor concentration – in data set [16] worked out at 0.86 ×10⁻⁶ cm/s.
Take `CC12CC3CC(N)(CC(C1)c1cc([N+](=O)[O-])ccc13)C2` (centres undefined): in data set [1], the pIC50 is 3.79.
